{"source": "paper PMC6598219", "about": "(Saudi Pharmaceutical Journal : SPJ, 2019)", "key": {"[1]": {"assay": "ABTS radical cation scavenging activity", "outline": "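ABTS radical cation formed by mixing aqueous 7 mmol/L ABTS and 2.45 mmol/L potassium persulfate 1:1 and keeping in the dark 6 h at room temperature. The radical was diluted in ethanol and equilibrated at 30 °C. Test compound aliquots at 20, 40, 60, 80 and 100 µg/mL were added, incubated 30 °C for 20 min, and read at 734 nm with BHA as reference. Scavenging % = (Ac − Aa)/Ac × 100. Results given as mean ± SD.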"}, "[2]": {"assay": "DPPH free radical scavenging activity", "outline": "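Test compound aliquots at 20, 40, 60, 80 and 100 µg/mL were added to 0.004% DPPH solution, and absorbance was read at 520 nm after 30 min. BHA served as reference and methanol as control. Inhibition % = (Ao − At)/Ao × 100, with Ao the control absorbance. Results given as mean ± SD.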"}}, "data": [{"compound": "COc1ccc(O)c(C(C)(C)C)c1", "note": "[BHA, butylated hydroxyanisole]", "values": [{"measurement": "ABTS scavenging property (%)", "setting": "[1]; at 100 µg/mL concentration", "result": "98.20 ± 4.60", "unit": "%"}, {"measurement": "IC50, ABTS radical scavenging", "setting": "[1]; mean of three replicates", "result": "28.70 ± 5.20", "unit": "µg/mL"}, {"measurement": "DPPH free radical scavenging property (%)", "setting": "[2]; at 100 µg/mL", "result": "93.4 ± 1.6", "unit": "%"}, {"measurement": "IC50, DPPH free radical scavenging", "setting": "[2]; mean of three replicates", "result": "34.50 ± 6.20", "unit": "µg/mL"}]}]}
